≈ marks a conversion by molar mass, not a printed value.
Assays:
[1] = system: Mycobacterium tuberculosis; assay: Antituberculosis activity against Mycobacterium tuberculosis H37Rv under anaerobic conditions by fluorescence based low-oxygen-recovery assay; format: functional
[2] = system: Mycobacterium tuberculosis; assay: Antituberculosis activity against Mycobacterium tuberculosis H37Rv under aerobic conditions by microplate alamar blue assay; format: functional
[3] = Aqueous solubility of the compound in water at pH 7 by HPLC analysis; format: physicochemical
Outline: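 Solubility measured in water at pH 7 and 20 °C, quantified by HPLC.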

| Structure (SMILES) | MIC [1] | MIC [2] | solubility [3] |
| --- | --- | --- | --- |
| O=[N+]([O-])c1cn2c(n1)OC[C@@H](Oc1cccc(-c3ccc(C(F)(F)F)cc3)n1)C2 | 35 µM (≈ 14.2 µg/mL) | 0.55 µM (≈ 0.223 µg/mL) |  |
| O=[N+]([O-])c1cn2c(n1)OC[C@@H](Oc1ccnc(-c3ccc(C(F)(F)F)cc3)c1)C2 | > 128 µM | 0.65 µM (≈ 0.264 µg/mL) |  |
| O=[N+]([O-])c1cn2c(n1)OC[C@@H](OC/C=C/c1ccc(-c3ccc(C(F)(F)F)cc3)cc1)C2 | 43 µM (≈ 19.2 µg/mL) | 0.045 µM (≈ 0.02 µg/mL) |  |
| O=[N+]([O-])c1cn2c(n1)OC[C@@H](Oc1ccc(-c3ccc(C(F)(F)F)cc3)cn1)C2 | 12 µM (≈ 4.88 µg/mL) | 0.1 µM (≈ 0.0406 µg/mL) |  |
| O=[N+]([O-])c1cn2c(n1)OC[C@@H](OCCOc1ccc(-c3ccc(F)cc3)cn1)C2 | 2.4 µM (≈ 0.961 µg/mL) | 0.02 µM (≈ 0.00801 µg/mL) |  |
| O=[N+]([O-])c1cn2c(n1)OC[C@@H](Oc1cccc(-c3ccc(OC(F)F)cc3)n1)C2 | 4.4 µM (≈ 1.78 µg/mL) | 0.52 µM (≈ 0.21 µg/mL) |  |
| O=[N+]([O-])c1cn2c(n1)OC[C@@H](Oc1ncc(-c3ccc(F)cc3)cn1)C2 | 7.4 µM (≈ 2.64 µg/mL) | 1.6 µM (≈ 0.572 µg/mL) |  |
| O=[N+]([O-])c1cn2c(n1)OC[C@@H](Oc1ccnc(-c3ccc(OC(F)(F)F)cc3)c1)C2 | 2.6 µM (≈ 1.1 µg/mL) | 0.3 µM (≈ 0.127 µg/mL) | 0.53 µg/mL (≈ 1.25 µM) |
| O=[N+]([O-])c1cn2c(n1)OC[C@@H](OCC#Cc1cccc(-c3ccc(OC(F)F)cc3)c1)C2 | 1.4 µM (≈ 0.618 µg/mL) | 0.09 µM (≈ 0.0397 µg/mL) |  |
| O=[N+]([O-])c1cn2c(n1)OC[C@@H](Oc1ccc(-c3ccc(F)cc3)nc1)C2 | 5.6 µM (≈ 2 µg/mL) | 0.5 µM (≈ 0.178 µg/mL) |  |
| O=[N+]([O-])c1cn2c(n1)OC[C@@H](OCCCc1ccc(C(F)(F)F)nc1)C2 | 12 µM (≈ 4.47 µg/mL) | 0.51 µM (≈ 0.19 µg/mL) | 168 µg/mL (≈ 451 µM) |
| O=[N+]([O-])c1cn2c(n1)OC[C@@H](OCC#Cc1ccc(-c3ccc(C(F)(F)F)nc3)nc1)C2 | 3.7 µM (≈ 1.65 µg/mL) | 0.12 µM (≈ 0.0534 µg/mL) |  |
| O=[N+]([O-])c1cn2c(n1)OC[C@@H](Oc1ccnc(-c3ccc(C(F)(F)F)nc3)c1)C2 | > 128 µM | 14 µM (≈ 5.7 µg/mL) |  |
| O=[N+]([O-])c1cn2c(n1)OC[C@@H](OCCOc1ncc(-c3ccc(C(F)(F)F)nc3)cn1)C2 | 56 µM (≈ 25.3 µg/mL) | 0.63 µM (≈ 0.285 µg/mL) |  |
| O=[N+]([O-])c1cn2c(n1)OC[C@@H](OCCOc1ccc(-c3ccc(F)cc3)cc1)C2 | 3.4 µM (≈ 1.36 µg/mL) | 0.04 µM (≈ 0.016 µg/mL) |  |
| O=[N+]([O-])c1cn2c(n1)OC[C@@H](OCCCC#Cc1ccc(C(F)(F)F)nc1)C2 | 9.2 µM (≈ 3.65 µg/mL) | 0.12 µM (≈ 0.0476 µg/mL) | 16 µg/mL (≈ 40.4 µM) |
| O=[N+]([O-])c1cn2c(n1)OC[C@@H](OC/C=C/c1ccc(-c3ccc(OC(F)F)cc3)cc1)C2 | 4.3 µM (≈ 1.91 µg/mL) | 0.08 µM (≈ 0.0355 µg/mL) |  |

| Structure (SMILES) | MIC [1] | MIC [2] | solubility [3] |
| --- | --- | --- | --- |
| O=[N+]([O-])c1cn2c(n1)OC[C@@H](OCCOc1ccc(-c3ccc(C(F)(F)F)cc3)cc1)C2 | 104 µM (≈ 46.7 µg/mL) | 0.04 µM (≈ 0.018 µg/mL) |  |
| O=[N+]([O-])c1cn2c(n1)OC[C@@H](Oc1ccc(-c3ccc(OC(F)(F)F)cc3)nc1)C2 | 1.5 µM (≈ 0.633 µg/mL) | 0.14 µM (≈ 0.0591 µg/mL) | 0.27 µg/mL (≈ 0.639 µM) |
| O=[N+]([O-])c1cn2c(n1)OC[C@@H](Oc1ccc(-c3ccc(C(F)(F)F)nc3)nc1)C2 | 17 µM (≈ 6.92 µg/mL) | 0.45 µM (≈ 0.183 µg/mL) |  |
| O=[N+]([O-])c1cn2c(n1)OC[C@@H](OCC#Cc1ccc(C(F)(F)F)cn1)C2 | 3.3 µM (≈ 1.22 µg/mL) | 0.12 µM (≈ 0.0442 µg/mL) | 8.4 µg/mL (≈ 22.8 µM) |
| O=[N+]([O-])c1cn2c(n1)OC[C@@H](Oc1ccc(-c3ccc(F)cc3)cn1)C2 | 15 µM (≈ 5.34 µg/mL) | 0.37 µM (≈ 0.132 µg/mL) |  |
| O=[N+]([O-])c1cn2c(n1)OC[C@@H](Oc1cc(-c3ccc(C(F)(F)F)cc3)ncn1)C2 | 17 µM (≈ 6.92 µg/mL) | 0.8 µM (≈ 0.326 µg/mL) |  |
| O=[N+]([O-])c1cn2c(n1)OC[C@@H](Oc1cc(-c3ccc(F)cc3)ccn1)C2 | 28 µM (≈ 9.98 µg/mL) | 5.2 µM (≈ 1.85 µg/mL) |  |
| O=[N+]([O-])c1cn2c(n1)OC[C@@H](OCC#Cc1ccc(-c3ccc(C(F)(F)F)cc3)cc1)C2 | 0.86 µM (≈ 0.381 µg/mL) | 0.22 µM (≈ 0.0975 µg/mL) |  |
| O=[N+]([O-])c1cn2c(n1)OC[C@@H](OCC#Cc1cccc(-c3ccc(F)cc3)c1)C2 | 0.88 µM (≈ 0.346 µg/mL) | 0.04 µM (≈ 0.0157 µg/mL) |  |
| O=[N+]([O-])c1cn2c(n1)OC[C@@H](Oc1cc(-c3ccc(C(F)(F)F)nc3)ccn1)C2 | 27 µM (≈ 11 µg/mL) | 3 µM (≈ 1.22 µg/mL) |  |
| O=[N+]([O-])c1cn2c(n1)OC[C@@H](Oc1ccc(C(F)(F)F)cn1)C2 | 16 µM (≈ 5.28 µg/mL) | 2.9 µM (≈ 0.958 µg/mL) |  |
| O=[N+]([O-])c1cn2c(n1)OC[C@@H](OCC#Cc1ccc(-c3ccc(C(F)(F)F)nc3)cn1)C2 | 6.6 µM (≈ 2.94 µg/mL) | 0.44 µM (≈ 0.196 µg/mL) |  |
| O=[N+]([O-])c1cn2c(n1)OC[C@@H](Oc1ccc(-c3ccc(C(F)(F)F)nc3)cn1)C2 | 14 µM (≈ 5.7 µg/mL) | 0.42 µM (≈ 0.171 µg/mL) |  |
| CC(O[C@@H]1COc2nc([N+](=O)[O-])cn2C1)c1ccc(-c2ccc(C(F)(F)F)nc2)cc1 (stereo partly drawn) | 4.3 µM (≈ 1.87 µg/mL) | 0.39 µM (≈ 0.169 µg/mL) |  |
| O=[N+]([O-])c1cn2c(n1)OC[C@@H](Oc1cc(-c3ccc(F)cc3)ncn1)C2 | 15 µM (≈ 5.36 µg/mL) | 0.99 µM (≈ 0.354 µg/mL) |  |
| O=[N+]([O-])c1cn2c(n1)OC[C@@H](OCCCc1ccc(-c3ccc(C(F)(F)F)cn3)cc1)C2 | 3 µM (≈ 1.35 µg/mL) | 0.055 µM (≈ 0.0247 µg/mL) |  |
| O=[N+]([O-])c1cn2c(n1)OC[C@@H](OCCOc1ccc(-c3ccc(C(F)(F)F)cc3)cn1)C2 | 3 µM (≈ 1.35 µg/mL) | 0.02 µM (≈ 0.00901 µg/mL) |  |
